Screening data deposited in PubChem BioAssay by The Scripps Research Institute Molecular Screening Center.
A selection: hits, their analogues and other compounds. The true share with any hit is near 4.6%.
OX1R antag-1 – OX1R (HCRTR1) antagonists, primary screen, fluorescence, CHO/OX1R cells, Fluo-8 calcium, orexin A; Fluo-8 calcium fluorescence; inhibition, % at 5 µM; actives 0.43% (n = 330,000); AID 434989, 2010;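 active = inhibition above its plate's threshold, mean inhibition of all tested compounds on the plate plus 3 SD, cut at about 37% in these data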;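 also: 0% = orexin A challenge wells and 100% = SB-334867-A antagonist wells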
OX1R antag-2 – antagonists of human orexin 1 receptor (OX1R); Orexin/Hypocretin receptor type 1 (Homo sapiens), O43613; OX1R-expressing cells, FRET antagonist read-out; inhibition, % at 6.6 µM; actives 1.8% (n = 330,000); AID 485270, 2010; in the data active = inhibition mostly above about 38%, no sharp cut-off; inactive = mostly below about 40%;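 also: 0% = agonist challenge alone and 100% = reference antagonist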
TAAR1 antag – human TAAR1 antagonists, primary screen, Fluo-8 calcium fluorescence, CHO RD-HGA16 cells | AID 624466, 2012 | inhibition, % at 3 µM | antagonist | Trace amine-associated receptor 1 (Homo sapiens), Q96RJ0 | actives 1.5% (n = 360,000);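 active = inhibition above a per-plate cutoff, the mean inhibition of test compounds on that plate plus 3 SD, cut at about 49% in these data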;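 also: 0% = DMSO plus EC80 beta-PEA response and 100% = DMSO alone without agonist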
Target sequence (Q96RJ0 whole entry, looked up): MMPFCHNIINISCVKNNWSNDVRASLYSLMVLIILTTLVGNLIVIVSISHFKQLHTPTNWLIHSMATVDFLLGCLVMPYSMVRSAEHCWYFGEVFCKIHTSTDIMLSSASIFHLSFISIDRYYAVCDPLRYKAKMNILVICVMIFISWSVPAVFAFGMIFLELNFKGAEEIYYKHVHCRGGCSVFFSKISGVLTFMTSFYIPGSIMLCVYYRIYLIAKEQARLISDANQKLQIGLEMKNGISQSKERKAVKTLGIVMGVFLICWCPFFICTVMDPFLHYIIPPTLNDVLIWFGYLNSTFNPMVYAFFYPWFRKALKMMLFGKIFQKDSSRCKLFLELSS
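test system = CHO RD-HGA16 cells bearing hTAAR1 | replication = singlicate | controls = DMSO-only wells and EC80 β-PEA-stimulated wells | reagent = EC80 β-phenethylamine stimulus | read-out basis = percent inhibition of PEA-evoked calcium signal, max/basal emission ratio | schedule = seeding 17-24 h prior, 75-min 37 °C, 30-min RT dye loading | signal = kinetic Fluo-8 calcium fluorescence measurement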
CHO parental Ca – ATP-evoked calcium signal inhibitors, parental CHO, primary screen, counter-screen for OX1R antagonist project, cell-based, fluorescence, Fluo-8 calcium dye; parental CHO-K1, ATP-induced calcium, Fluo-8 fluorescence; AID 463079, 2010; actives 0.63% (n = 330,000); inhibition, % at 5.6 µM;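 active = inhibition above that plate's mean sample inhibition plus 3 SD, cut at about 26% in these data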;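 also: 0% = ATP-challenged DMSO wells and 100% = DMSO wells without ATP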
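Assay system: untransfected parental CHO cell line. Also added: ATP agonist challenge. Dosing: one dose, 5.6 µM nominal. Measured by: Fluo-8 fluorescence. Read-out: % inhibition. Benchmarks: ATP wells versus no-ATP DMSO wells. Repeats: no replicates.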
GPR7 antag – GPR7 receptor antagonists, primary screen, cell-based, fluorescence, single concentration; Neuropeptides B/W receptor type 1 (Homo sapiens), P48145; GPR7-expressing cells, fluorescence antagonist assay; inhibition, % at 4.4 µM; actives 1.1% (n = 290,000); AID 1861, 2009; in the data active = inhibition above about 16%, passing the limit was not always enough;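 also: cells stimulated with the agonist NPW; 0% = agonist with vehicle and 100% = vehicle without agonist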
Target sequence (P48145 whole entry, looked up): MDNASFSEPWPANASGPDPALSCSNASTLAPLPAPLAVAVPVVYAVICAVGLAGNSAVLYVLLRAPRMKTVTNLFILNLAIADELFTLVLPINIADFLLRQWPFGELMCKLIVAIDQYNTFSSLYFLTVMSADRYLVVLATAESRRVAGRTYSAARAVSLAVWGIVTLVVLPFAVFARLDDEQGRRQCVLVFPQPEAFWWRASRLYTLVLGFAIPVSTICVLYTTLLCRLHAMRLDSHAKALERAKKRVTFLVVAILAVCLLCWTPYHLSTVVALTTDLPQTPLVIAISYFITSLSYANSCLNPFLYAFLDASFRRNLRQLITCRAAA
TAAR1 agonist – human TAAR1 agonists, primary screen, Fluo-8 calcium fluorescence, CHO RD-HGA16 cells. Trace amine-associated receptor 1 (Homo sapiens), Q96RJ0. actives 0.99% (n = 360,000). activation, % at 3 µM. vehicle wells 0%, saturating PEA agonist 100%;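 active = activation above the mean activation of all test compounds in the run plus 3 SD, cut at about 38% in these data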
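Repeats: no replicates (n 1) | Material: CHO-derived RD-HGA16 cells with stable Gα16 and human TAAR1 | Technique: Kinetic Fluo-8 calcium fluorescence | Schedule: 17-24 h seeding, 75 min 37 °C dye, 30 min RT | Evaluation: % activation from peak over basal fluorescence ratio, DMSO-to-PEA scaled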
* marks the source's active call; other numbers are inactive results.

For CCc1ccc(NC(=O)c2cc3c(C)nc4ccccc4c3o2)cc1 the results were OX1R antag-1 -20, OX1R antag-2 60*, TAAR1 antag -5, CHO parental Ca -33, GPR7 antag -16 and TAAR1 agonist 3.
For O=c1oc(-c2ccc([N+](=O)[O-])cc2)nc2ccc(O)cc12 the results were OX1R antag-1 -11, OX1R antag-2 75*, TAAR1 antag 17, CHO parental Ca 7, GPR7 antag -2 and TAAR1 agonist 4.
For Cc1ccc(C2C3=C(CC(C)(C)CC3=O)N(CCN3CCOCC3)C3=C2C(=O)CC(C)(C)C3)cc1 the results were OX1R antag-1 -34, OX1R antag-2 37, TAAR1 antag 1, CHO parental Ca -21, GPR7 antag -4 and TAAR1 agonist 13.
For Brc1ccc(OCc2ccccc2)c(CNCc2ccncc2)c1 the results were OX1R antag-1 -18, OX1R antag-2 18, TAAR1 antag 70*, CHO parental Ca -11, GPR7 antag 5 and TAAR1 agonist 14.
Screening C[C@H](CO)N1C[C@H](C)[C@@H](CN(C)Cc2ccc3c(c2)OCO3)Oc2cc(Br)ccc2S1(=O)=O returned TAAR1 antag 50* and TAAR1 agonist 1.
For CCCCN=C(C)C1=C(O)CSC1=O the results were OX1R antag-1 0, OX1R antag-2 -4, TAAR1 antag -3, CHO parental Ca -17, GPR7 antag -15 and TAAR1 agonist 1.
For O=C(N/C=C\n1cnc2cc(C(F)(F)F)ccc21)c1ccc([N+](=O)[O-])cc1 the results were OX1R antag-1 -25, OX1R antag-2 18, TAAR1 antag -18, CHO parental Ca 2, GPR7 antag 16 and TAAR1 agonist 3.
For Cc1ccc(S(=O)(=O)Nc2cc(Cl)ccc2-n2cncn2)cc1 the results were OX1R antag-1 -8, OX1R antag-2 -1, TAAR1 antag 2, CHO parental Ca -13 and TAAR1 agonist 2.
Screening CC(C)NC(=O)N1Cc2cc(C(=O)NC3CCCCC3)nc(-c3cccc(-c4cccnc4)c3)c2[C@@H]1CCO returned TAAR1 antag 25 and TAAR1 agonist 4.
Cc1ccc(C(=O)CSc2cc(C)nc(SCC(=O)c3ccccc3)n2)cc1 was read as OX1R antag-1 -11, OX1R antag-2 29, TAAR1 antag 54*, CHO parental Ca 44*, GPR7 antag -5 and TAAR1 agonist 12.
CN(C)c1ccc(C(c2nnnn2C(C)(C)C)N2CCc3ccccc3C2)cc1 (stereo unspecified) was read as GPR7 antag -9.
`COc1ccc(C)cc1NC(=O)CCNS(=O)(=O)c1cccc2nonc12` gave OX1R antag-1 -21, OX1R antag-2 71*, TAAR1 antag -1, CHO parental Ca -11, GPR7 antag -12 and TAAR1 agonist 2.
`O=C(Nc1ccc(C(=O)N2CCOCC2)cc1)c1cccc([N+](=O)[O-])c1` gave OX1R antag-1 6, OX1R antag-2 29, TAAR1 antag 10, CHO parental Ca 7, GPR7 antag -20 and TAAR1 agonist 0.
For CC(C)(C)OC(=O)CNC(=O)c1[nH]cnc1C(=O)NCCCCCN the results were OX1R antag-1 -7, OX1R antag-2 11, TAAR1 antag -3, CHO parental Ca 0 and TAAR1 agonist 19.
Screening Cc1cc(NS(=O)(=O)c2ccc(Nc3nc(-c4sc(C)nc4C)cs3)cc2)no1 returned GPR7 antag 0.
`CS(=O)(=O)N(CC(=O)N/N=C/c1cccc2c1OCCO2)c1ccccc1Br` gave OX1R antag-1 -17, OX1R antag-2 11, TAAR1 antag 9, CHO parental Ca -23, GPR7 antag 9 and TAAR1 agonist 5.
Screening CSc1ccc(CN(C)C(=O)C(c2ccccc2)c2ccccc2)cc1 returned OX1R antag-1 1, OX1R antag-2 -6, TAAR1 antag 7, CHO parental Ca -31, GPR7 antag -6 and TAAR1 agonist 0.
COc1ccc(/C=N/NS(=O)(=O)c2ccccc2)cc1OS(=O)(=O)c1ccccc1 was read as OX1R antag-1 2, OX1R antag-2 10, TAAR1 antag 1, CHO parental Ca -6, GPR7 antag -2 and TAAR1 agonist 10.
For O=C(Nc1ccccc1)C1Cc2ccccc2CN1C(=O)c1ccco1 (stereo unspecified) the results were OX1R antag-1 -26, OX1R antag-2 11, TAAR1 antag -5, CHO parental Ca -23, GPR7 antag 5 and TAAR1 agonist 0.
For CCCC(=O)OCCNc1cc(Sc2nc3ccccc3[nH]2)c2nonc2c1[N+](=O)[O-] the results were OX1R antag-1 13, OX1R antag-2 65*, TAAR1 antag 28, CHO parental Ca 38*, GPR7 antag 25* and TAAR1 agonist 0.
`Cc1cc(C(=O)CSc2nc3ccccc3o2)c(C)n1C1CC1` gave OX1R antag-1 41*, OX1R antag-2 33, TAAR1 antag 26, CHO parental Ca 6, GPR7 antag 9 and TAAR1 agonist -1.
CCOC(=O)c1[nH]c(C)c(C(=O)Nc2ccc(Cl)cc2)c1C was read as OX1R antag-1 1, OX1R antag-2 6, TAAR1 antag 36, CHO parental Ca 10, GPR7 antag 4 and TAAR1 agonist 39*.
`CN(C)c1cccc(CNC(=O)c2ccc3sc([C@@H]4O[C@H](CO)[C@H](O)[C@H](O)[C@H]4O)nc3c2)c1` gave TAAR1 antag -6 and TAAR1 agonist 2.
CCN(c1ccccc1)S(=O)(=O)c1ccc(OC)c(NC(=O)CNCCc2ccccc2)c1 was read as OX1R antag-1 -10, OX1R antag-2 27, TAAR1 antag 55*, CHO parental Ca 14, GPR7 antag 5 and TAAR1 agonist 31.
Screening O=C(Nc1cccc([N+](=O)[O-])c1)C1CCN(C(=O)Cc2ccccc2)CC1 returned OX1R antag-1 1, OX1R antag-2 19, TAAR1 antag 1, CHO parental Ca -3, GPR7 antag -6 and TAAR1 agonist 2.
Screening Cc1cccc2cc(CN(CC3CCCO3)S(=O)(=O)c3ccccc3)c(=O)[nH]c12 (stereo unspecified) returned OX1R antag-1 -16, OX1R antag-2 7, TAAR1 antag 49*, CHO parental Ca -26, GPR7 antag -7 and TAAR1 agonist 10.
For Cn1ncc2c(NCCc3ccccc3)nc(Cl)nc21 the results were TAAR1 antag 43 and TAAR1 agonist 38*.
